ChEMBL document CHEMBL4184106, “Discovering alkylamide derivatives of bexarotene as new therapeutic agents against triple-negative breast cancer” (Bioorg Med Chem Lett, 2018)

Key:
MCF-10A [1] = experiment: Cytotoxicity against human MCF10A cells assessed as reduction in cell viability by MTT assay; format: cell-based
BT-549 [2] = experiment: Cytotoxicity against human BT549 cells assessed as reduction in cell viability by MTT assay; format: functional, cell-based
MDA-MB-231 [3] = experiment: Effect on epithelial-mesenchymal transition in human MDA-MB-231 cells assessed as ratio of vimentin to beta-actin level at 5 uM by Western blot analysis (reference value: 1); format: functional
MDA-MB-231 [4] = experiment: Inhibition of mammosphere formation in human MDA-MB-231 cells assessed as ratio of KLF4 to beta actin level at 5 uM by Western blot analysis (Rvb= 1); format: functional
Summary of the method: (§1)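 Post-treatment cell lysates were probed by Western blot for CSC markers, with β-actin as the loading control. Band densitometry was normalized to DMSO-treated samples.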

BT-549 [5] = experiment: Effect on epithelial-mesenchymal transition in human BT549 cells assessed as ratio of slug to beta-actin level at 5 uM by Western blot analysis (reference value: 1); format: functional
MDA-MB-231 [6] = experiment: Inhibition of colony formation in human MDA-MB-231 cells at 2 uM supplemented with fresh medium containing compound every 3 days for 10 days by microscopic method based soft agar colony formation assay relative to control; format: functional
BT-549 [7] = experiment: Effect on beta-catenin translocation in nuclear fraction of human BT549 cells assessed as ratio of beta-catenin to beta-actin level at 5 uM by Western blot analysis (reference value: 1); format: functional
MCF7 [8] = experiment: Down regulation of KLF4 expression in human MCF7 cells at 5 uM by Western blot analysis; format: functional
Summary of the method: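 MCF-7 cells were treated and lysates probed by Western blot for CSC-related markers, with β-actin as loading control. Band densitometry was normalized to DMSO-treated samples.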

MCF-10A [9] = experiment: Induction of apoptosis in human MCF10A cells assessed as ratio of cleaved caspase-8 to beta-actin level at 5 uM by western blot analysis (reference value: 1); format: cell-based
MCF-10A [10] = experiment: Induction of apoptosis in human MCF10A cells assessed as ratio of cleaved caspase-3 to beta-actin level at 5 uM by western blot analysis (reference value: 1); format: cell-based
MDA-MB-231 [11] = experiment: Induction of apoptosis in human MDA-MB-231 cells assessed as ratio of cleaved caspase-8 to beta-actin level at 5 uM by western blot analysis (reference value: 1); format: functional
MCF7 [12] = experiment: Inhibition of mammosphere formation in human MCF7 cells assessed as ratio of C-Myc to beta actin level at 5 uM by Western blot analysis (Rvb= 1); format: functional; summary of the method: as §1
BT-549 [13] = experiment: Cytotoxicity against human BT549 cells assessed as reduction in cell viability at 5 uM by MTT assay; format: functional
MDA-MB-231 [14] = experiment: Effect on beta-catenin translocation in cytosolic fraction of human MDA-MB-231 cells assessed as ratio of beta-catenin to beta-actin level at 5 uM by Western blot analysis (reference value: 1); format: functional

C=C(c1ccc(C(=O)NCCN2CCCC2)cc1)c1cc2c(cc1C)C(C)(C)CCC2(C)C
Activity (MCF-10A [1]): Non-Toxic | EC50 (BT-549 [2]): < 10 µM | Ratio (MDA-MB-231 [3]): 0.3 | Ratio (MDA-MB-231 [4]): 0.5 | Ratio (BT-549 [5]): 0.7 | inhibition (INH) (MDA-MB-231 [6]): 90% | Ratio (BT-549 [7]): 0.5 | Activity (MCF7 [8]): 10 - 30% | Ratio (MCF-10A [9]): 1 | Ratio (MCF-10A [10]): 1 | Ratio (MDA-MB-231 [11]): 3.7 | Ratio (MCF7 [12]): 0.8 | Activity (BT-549 [13]): 60% | Ratio (MDA-MB-231 [14]): 2.1
